Assay results from different studies.
Protocols differ between the studies behind these lines.
Target: Serine/threonine-protein kinase PAK 1 (PAK1, Homo sapiens, UniProt Q13153)

Structure (SMILES) | test | conditions | quantity | value
COc1ccc2[nH]c3c4[nH]c5ccc(OC)cc5c4c4c(c3c2c1)C(=O)NC4=O | binding | 1 µM | remaining binding | 70%
C1=C/COCc2cc(ccc2OCCN2CCCC2)Nc2nccc(n2)-c2cccc(c2)COC/1 | binding | 0.1 µM | remaining binding | 100%
N#Cc1ccc(NC(=O)Nc2ccccc2)cc1 | cell-free assay, competition with immobilised ligand | 25 µM | remaining binding | 92%
CC#CC(=O)N1CCC[C@H]1c1nc(-c2ccc(C(=O)Nc3ccccn3)cc2)c2c(N)nccn12 | enzyme activity, inhibitor | 1 µM | inhibition | 1%
COc1ccc2oc(-c3ccc4nc(N)oc4c3)c/c(=N\c3ccccc3NC(=O)CCN)c2c1 | binding | 1 µM | remaining binding | 104%
CCCCC(=O)Nc1ccc(-c2ccc3ncn(CCC)c(=O)c3c2)cn1 | binding, competition with immobilised ligand | 0.5 µM | remaining binding | 97%
C=CC(=O)N1CCC([C@@H]2CCNc3c(C(N)=O)c(-c4ccc(Oc5ccccc5)cc4)nn32)CC1 | enzyme activity, inhibitor | 1 µM | inhibition | 9%
C[C@H]1CC[C@H](n2c3cnccc3c3cnc(Nc4ccc5c(n4)CCN(C(=O)CO)C5)nc32)CC1 | cell-free assay | 1 µM | remaining signal | 100%
